From ChEMBL document CHEMBL1122046, “Quaternary heterocyclylamino beta-lactams: a generic alternative to the classical acylamino side chain” (1982)
In brackets after ≈: the same amount, converted by molar mass.

test system: Streptococcus pyogenes; assay: Minimum inhibitory concentration against aerobic organism Streptococcus pyogenes strain 3124; assay type: functional; details: Streptococcus pyogenes; read-out: MIC
Summary of the method: (§1)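 Agar-dilution MIC in µg/mL against aerobic bacterial strains on tryptocase soy agar, with inoculum applied as spots. Most series used 10^5 cfu per spot, and a later series used 10^4 cfu per spot. In some tables, footnoted strains were instead tested on Mueller-Hinton or nutrient agar. β-Lactamase-producing strains are flagged.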

Row | MIC [µg/mL] | SMILES
1 | 0.25 (≈ 0.504 µM) | Cc1ccccc1-[n+]1ccc(N[C@@H]2C(=O)N3C(C(=O)[O-])=C(CSc4nnnn4C)CS[C@H]23)cc1
2 | < 0.5 | Cn1nnnc1SCC1=C(C(=O)[O-])N2C(=O)[C@@H](Nc3cc[n+](CCc4ccccc4)cc3)[C@H]2SC1

test system: Morganella morganii; assay: Minimum inhibitory concentration against aerobic organism Morganella morganii strain 2833; assay type: functional; details: Morganella morganii; read-out: MIC; summary of the method: as §1

Row | MIC [µg/mL] | SMILES
3 | > 128 | Cc1ccccc1-[n+]1ccc(N[C@@H]2C(=O)N3C(C(=O)[O-])=C(CSc4nnnn4C)CS[C@H]23)cc1
4 | > 128 | Cn1nnnc1SCC1=C(C(=O)[O-])N2C(=O)[C@@H](Nc3cc[n+](CCc4ccccc4)cc3)[C@H]2SC1

test system: Enterobacter cloacae; assay: Minimum inhibitory concentration against aerobic organism Enterobacter cloacae strain 2646; assay type: functional; details: Enterobacter cloacae; read-out: MIC; summary of the method: as §1

Row | MIC [µg/mL] | SMILES
5 | > 128 | Cc1ccccc1-[n+]1ccc(N[C@@H]2C(=O)N3C(C(=O)[O-])=C(CSc4nnnn4C)CS[C@H]23)cc1
6 | 8 (≈ 15.7 µM) | Cn1nnnc1SCC1=C(C(=O)[O-])N2C(=O)[C@@H](Nc3cc[n+](CCc4ccccc4)cc3)[C@H]2SC1

test system: Klebsiella pneumoniae; assay: Minimum inhibitory concentration against aerobic organism Klebsiella pneumoniae strain 2882; assay type: functional; details: Klebsiella pneumoniae; read-out: MIC; summary of the method: as §1

Row | MIC [µg/mL] | SMILES
7 | 128 (≈ 258 µM) | Cc1ccccc1-[n+]1ccc(N[C@@H]2C(=O)N3C(C(=O)[O-])=C(CSc4nnnn4C)CS[C@H]23)cc1
8 | 1 (≈ 1.96 µM) | Cn1nnnc1SCC1=C(C(=O)[O-])N2C(=O)[C@@H](Nc3cc[n+](CCc4ccccc4)cc3)[C@H]2SC1

test system: Proteus mirabilis; assay: Minimum inhibitory concentration against aerobic organism Proteus mirabilis strain 2830; assay type: functional; details: Proteus mirabilis; read-out: MIC; summary of the method: as §1

Row | MIC [µg/mL] | SMILES
9 | > 128 | Cc1ccccc1-[n+]1ccc(N[C@@H]2C(=O)N3C(C(=O)[O-])=C(CSc4nnnn4C)CS[C@H]23)cc1
10 | > 128 | Cn1nnnc1SCC1=C(C(=O)[O-])N2C(=O)[C@@H](Nc3cc[n+](CCc4ccccc4)cc3)[C@H]2SC1

test system: Proteus vulgaris; assay: Minimum inhibitory concentration against aerobic organism Proteus vulgaris strain 2829; assay type: functional; details: Proteus vulgaris; read-out: MIC; summary of the method: as §1

Row | MIC [µg/mL] | SMILES
11 | 2 (≈ 4.04 µM) | Cc1ccccc1-[n+]1ccc(N[C@@H]2C(=O)N3C(C(=O)[O-])=C(CSc4nnnn4C)CS[C@H]23)cc1
12 | > 128 | Cn1nnnc1SCC1=C(C(=O)[O-])N2C(=O)[C@@H](Nc3cc[n+](CCc4ccccc4)cc3)[C@H]2SC1

test system: Klebsiella aerogenes; assay: Minimum inhibitory concentration against aerobic organism Enterobacter aerogenes strain 2906; assay type: functional; details: Klebsiella aerogenes; read-out: MIC; summary of the method: as §1

Row | MIC [µg/mL] | SMILES
13 | > 128 | Cc1ccccc1-[n+]1ccc(N[C@@H]2C(=O)N3C(C(=O)[O-])=C(CSc4nnnn4C)CS[C@H]23)cc1
14 | 64 (≈ 126 µM) | Cn1nnnc1SCC1=C(C(=O)[O-])N2C(=O)[C@@H](Nc3cc[n+](CCc4ccccc4)cc3)[C@H]2SC1

test system: Pseudomonas aeruginosa; assay: Minimum inhibitory concentration against aerobic organism Pseudomonas aeruginosa strain 2835; assay type: functional; details: not given; summary of the method: as §1

Row | MIC [µg/mL] | SMILES
15 | > 128 | Cc1ccccc1-[n+]1ccc(N[C@@H]2C(=O)N3C(C(=O)[O-])=C(CSc4nnnn4C)CS[C@H]23)cc1
16 | > 128 | Cn1nnnc1SCC1=C(C(=O)[O-])N2C(=O)[C@@H](Nc3cc[n+](CCc4ccccc4)cc3)[C@H]2SC1

test system: Shigella; assay: Minimum inhibitory concentration against aerobic organism Shigella species strain 2880; assay type: functional; details: Shigella; read-out: MIC; summary of the method: as §1

Row | MIC [µg/mL] | SMILES
17 | 1 (≈ 2.02 µM) | Cc1ccccc1-[n+]1ccc(N[C@@H]2C(=O)N3C(C(=O)[O-])=C(CSc4nnnn4C)CS[C@H]23)cc1
18 | < 0.5 | Cn1nnnc1SCC1=C(C(=O)[O-])N2C(=O)[C@@H](Nc3cc[n+](CCc4ccccc4)cc3)[C@H]2SC1

test system: not listed separately; assay: Minimum inhibitory concentration against aerobic organism Salmonella schottmuelleri strain 2837; assay type: functional; details: Salmonella; read-out: MIC; summary of the method: as §1

Row | MIC [µg/mL] | SMILES
19 | 2 (≈ 4.04 µM) | Cc1ccccc1-[n+]1ccc(N[C@@H]2C(=O)N3C(C(=O)[O-])=C(CSc4nnnn4C)CS[C@H]23)cc1
20 | 1 (≈ 1.96 µM) | Cn1nnnc1SCC1=C(C(=O)[O-])N2C(=O)[C@@H](Nc3cc[n+](CCc4ccccc4)cc3)[C@H]2SC1

test system: Escherichia coli; assay: MIC against aerobic organism Escherichia coli strain 2891; assay type: functional; details: Escherichia coli; read-out: MIC; summary of the method: as §1

Row | MIC [µg/mL] | SMILES
21 | 2 (≈ 4.04 µM) | Cc1ccccc1-[n+]1ccc(N[C@@H]2C(=O)N3C(C(=O)[O-])=C(CSc4nnnn4C)CS[C@H]23)cc1
22 | 4 (≈ 7.85 µM) | Cn1nnnc1SCC1=C(C(=O)[O-])N2C(=O)[C@@H](Nc3cc[n+](CCc4ccccc4)cc3)[C@H]2SC1

test system: Enterococcus faecalis; assay: Minimum inhibitory concentration against aerobic organism Streptococcus faecalis strain 2864; assay type: functional; details: not given; summary of the method: as §1

Row | MIC [µg/mL] | SMILES
23 | > 128 | Cc1ccccc1-[n+]1ccc(N[C@@H]2C(=O)N3C(C(=O)[O-])=C(CSc4nnnn4C)CS[C@H]23)cc1
24 | > 128 | Cn1nnnc1SCC1=C(C(=O)[O-])N2C(=O)[C@@H](Nc3cc[n+](CCc4ccccc4)cc3)[C@H]2SC1

test system: Serratia marcescens; assay: Minimum inhibitory concentration against aerobic organism Serratia marcescens strain 2852; assay type: functional; details: Serratia marcescens; read-out: MIC; summary of the method: as §1

Row | MIC [µg/mL] | SMILES
25 | > 128 | Cc1ccccc1-[n+]1ccc(N[C@@H]2C(=O)N3C(C(=O)[O-])=C(CSc4nnnn4C)CS[C@H]23)cc1
26 | > 128 | Cn1nnnc1SCC1=C(C(=O)[O-])N2C(=O)[C@@H](Nc3cc[n+](CCc4ccccc4)cc3)[C@H]2SC1

test system: Staphylococcus aureus; assay: Minimum inhibitory concentration against aerobic organism Staphylococcus aureus strain 2868; assay type: functional; details: Staphylococcus aureus; read-out: MIC; summary of the method: as §1

Row | MIC [µg/mL] | SMILES
27 | 32 (≈ 64.6 µM) | Cc1ccccc1-[n+]1ccc(N[C@@H]2C(=O)N3C(C(=O)[O-])=C(CSc4nnnn4C)CS[C@H]23)cc1
28 | 4 (≈ 7.85 µM) | Cn1nnnc1SCC1=C(C(=O)[O-])N2C(=O)[C@@H](Nc3cc[n+](CCc4ccccc4)cc3)[C@H]2SC1
